According to PMC6648324 (ACS Omega, 2019):
Values joined by “and” are separate entries in the source; they are usually repeats but may differ in a detail not shown here. Equal values may be shown once. Read-outs that look alike come from different tables or passages of the source. Values belong to the compound of their own block, whether it stands above or below them.

Tests used:
[1] = cited from earlier work
[2] = Cyclic voltammetry in DMSO; assay type: physicochemical; conditions: 200 mV s^–1
How it was run: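 Flavone at ~2−2.5 mM in DMSO with 0.1 M n-Bu4NPF6 under Ar at 25 °C. Three-electrode cell: polished glassy carbon disk (0.07 cm2) working electrode, Pt wire counter, KCl(3 M)/Ag/AgCl reference (+210 mV vs NHE). Sweep rates 50 mV s−1 to 6 V s−1; peak potentials read at 200 mV s−1. E1/2 taken from the […] reduction wave.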

[3] = Stability of the flavone toward oxidation during the kinetic measurements; assay type: physicochemical; conditions: acidic conditions; CH3OH/H2O (80/20 w/w)
[4] = UV–vis absorption spectrophotometric titrations versus pH; assay type: physicochemical; conditions: CH3OH/H2O (80/20 w/w); I = 0.1 M (NEt4ClO4); T = 25.0(2) °C
How it was run: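 Flavone at 10−5−10−4 M in CH3OH/H2O was acidified, then titrated with base over 2 < pH < 12, with full equilibration after each addition. Spectra taken through a quartz immersion probe (l = 1 cm). Specfit analysis gave the 6-OH protonation constants and the spectra of the protonated species.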

[5] = CH3OH/H2O (80/20 w/w); I = 0.1 M (NEt4ClO4); 25.0(2) °C; [H^+] = 10^–2 M; cited from earlier work
[6] = Spectrophotometric titrations with FeNTA at pH 7.4; assay type: physicochemical; conditions: CH3OH/H2O (80/20 w/w), pH = 7.4 (HEPES), I = 0.1 M, 25.0(2) °C, nc = no complexation
How it was run: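 FeNTA made fresh from Fe(III) and solid NTA (~1:1, slight NTA excess) with a few drops of HClO4, then brought to pH 7.4 with 0.1 M HEPES. Flavone (stock ~10−5 M range) in 0.1 M HEPES pH 7.4 CH3OH/H2O was titrated with FeNTA. UV-vis spectra recorded at 25.0(2) °C, l = 1 cm. Constants fitted with Specfit. Ternary complexes checked by negative-mode ESI-MS.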

[7] = Diffusion-ordered spectroscopy NMR; assay type: physicochemical

SMILES: O=c1cc(-c2ccccc2)oc2cccc(O)c12 [5-OH-flavone]
pKa (5-OH) ([1]; CH3OH/water 1/1 w/w): 11.34
pKa (5-OH) ([1]; dioxane/water 1/1 w/w): 11.44

E1/2 of the quasireversible signal (carbonyl) [2]: −1.59 V/KCl(3 M)/Ag/AgCl
SMILES: O=c1cc(-c2ccccc2)oc2ccccc12 [F, 2-phenyl-chromone, reference compound]

SMILES: COc1ccc(-c2cc(=O)c3c(O)c(O)c(OC)cc3o2)cc1 [FOMe, ladanein]
stability of the free ligand in the absence of Fe(III) [3]: remained unaltered over a long period
log K^h (±σ), protonation constant (6-OH group) [4]: 10.33(5)
E1/2 of the quasireversible signal (carbonyl) [2]: −1.93 V/KCl(3 M)/Ag/AgCl
log K*FFe, conditional stability constant of the ferric complex [5]: 6.0(3)
log K*L·FeNTA (3σ), stability constant of the ferric NTA complex [6]: 4.7(4)
log K*L·FeNTA (3σ), stability constant of the ferric NTA complex ([6]; listed as FOMe/ladanein): 4.7(4) and 4.9(6)
D0, diffusion coefficient [7]: 2.34 × 10^–6 cm^2 s^–1

SMILES: O=c1cc(-c2ccc(O)cc2)oc2cc(O)cc(O)c12 [apigenin]
log K*FFe, conditional stability constant of the ferric complex [5]: 5.5(1)

log K*L·FeNTA (3σ), stability constant of the ferric NTA complex [6]: 5.8(7)
SMILES: COc1ccc(-c2cc(=O)c3c(O)c(OC)c(OC)cc3o2)cc1 [salvigenin, reference compound]
log K*FFe, conditional stability constant of the ferric complex [5]: 5.8(2)
